From ChEMBL document CHEMBL3045897, “Bioactivity of compounds from Acmella oleracea against Tuta absoluta (Meyrick) (Lepidoptera: Gelechiidae) and selectivity to two non-target species” (Pest Manag Sci, 2012)

Tests used:
Tetragonisca angustula = assay: Contact toxicity against adult Tetragonisca angustula assessed as mortality after 24 hr; type: organism-based; conditions: in vivo, topical_or_ocular
Summary of the method: (§1)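 Topical application of 0.5 µL test solution in acetone per insect; controls got 0.5 µL acetone alone. Insects were held singly with food in small petri dishes at 25 ± 0.5 °C, 75±5% RH and a 12 h photoperiod. Mortality (dead or motionless insects) was scored at 24 h.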

Solenopsis saevissima = assay: Contact toxicity against adult Solenopsis saevissima assessed as mortality after 24 hr; type: organism-based; conditions: in vivo, topical_or_ocular; summary of the method: as §1
[1] = Contact toxicity against adult Solenopsis saevissima assessed as mortality at contact LD80 for second-instar larvae of Tuta absoluta measured after 24 hr; type: organism-based; conditions: in vivo, topical or ocular
[2] = Contact toxicity against adult Tetragonisca angustula assessed as mortality at contact LD80 for second-instar larvae of Tuta absoluta measured after 24 hr; type: organism-based; conditions: in vivo, topical or ocular
Tuta absoluta [3] = assay: Contact toxicity against second-instar larvae of Tuta absoluta assessed as mortality after 24 hr; type: functional; summary of the method: as §1
[4] = Selectivity ratio of LD50 for adult Solenopsis saevissima to LD50 for second-instar larvae of Tuta absoluta
Summary of the method: (§2)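 Test solutions in acetone were applied topically at 0.5 µL per insect, with acetone alone as control. Insects were then held individually in petri dishes with food at 25 ± 0.5 °C, 75±5% RH and a 12 h photoperiod. Mortality (dead or motionless) was scored at 24 h. LD50 values came from probit analysis of dose–mortality data for each species, and SLR50 was computed from these LD50 values.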

[5] = Selectivity ratio of LD50 for adult Tetragonisca angustula to LD50 for second-instar larvae of Tuta absoluta; summary of the method: as §2
Tuta absoluta [6] = assay: Ratio of permethrin LD50 to compound LD50 for second-instar larvae of Tuta absoluta assessed as mortality after 24 hr; type: functional

Row | Compound | LD80 (Tetragonisca angustula) | LD80 (Solenopsis saevissima) | mortality at 24 h [1] | mortality at 24 h [2] | LD50 (Tetragonisca angustula) | LD50 (Tuta absoluta [3]) | LD80 (Tuta absoluta [3]) | Ratio [4] | Ratio [5] | LD50 (Solenopsis saevissima) | Ratio (Tuta absoluta [6])
1 | C#CC#CCCCC/C=C/C(=O)NCC(C)C | 2.02 µg/mg | 2.22 µg/mg | – | – | – | – | – | – | – | – | –
2 | C#CC#CCCCC/C=C/C(=O)NC[C@H](C)CC | 2.26 µg/mg | 4.4 µg/mg | 55% | 59% | 1.1 µg/mg | 0.81 µg/mg | 1.76 µg/mg | 1.64 | 1.35 | 1.33 µg/mg | –
3 | CC1(C)C(C=C(Cl)Cl)C1C(=O)OCc1cccc(Oc2ccccc2)c1 (stereo not drawn) [PERMETHRIN] | 0.002 µg/mg | 1.458 µg/mg | 100% | 100% | 0.0003 µg/mg | 0.71 µg/mg | 2.57 µg/mg | 0.00042 | 0.065 | 0.046 µg/mg | –
4 | C/C=C/C=C\CC/C=C/C(=O)NCC(C)C [Spilanthol] | 0.81 µg/mg | 1.12 µg/mg | 68% | 58% | 0.35 µg/mg | 0.13 µg/mg | 0.56 µg/mg | 1.38 | 2.69 | 0.18 µg/mg | 5
